Laboratory results: article PMC3180826 (ACS chemical neuroscience, 2010)
Positions count from the first letter of the chain named. Values joined by “and” are separate entries in the source; they are usually repeats but may differ in a detail not shown here. Identical values can stand only once.

What was measured:
rM1 receptor = molecular target: T1, rM1 receptor (Rattus norvegicus, UniProt P08482); assay: Calcium mobilization assay, CHO-K1 cells stably expressing rM1; type: cell-based
T1 sequence (P08482 1-460): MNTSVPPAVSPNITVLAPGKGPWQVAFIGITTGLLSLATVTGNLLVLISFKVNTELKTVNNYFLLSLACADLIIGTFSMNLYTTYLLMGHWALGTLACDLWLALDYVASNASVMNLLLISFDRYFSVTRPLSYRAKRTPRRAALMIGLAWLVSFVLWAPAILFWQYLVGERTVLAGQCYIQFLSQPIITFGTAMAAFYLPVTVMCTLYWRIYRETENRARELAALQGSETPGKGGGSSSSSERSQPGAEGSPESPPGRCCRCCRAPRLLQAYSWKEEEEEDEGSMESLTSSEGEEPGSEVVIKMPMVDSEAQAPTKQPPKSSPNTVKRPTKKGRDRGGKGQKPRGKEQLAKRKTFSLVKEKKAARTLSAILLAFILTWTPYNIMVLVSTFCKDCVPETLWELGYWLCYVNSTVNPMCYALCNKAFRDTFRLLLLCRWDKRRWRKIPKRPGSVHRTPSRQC

hM3 = hM3 (Homo sapiens, UniProt P20309); assay: Calcium mobilization assay, agonist mode, M3; type: cell-based; settings: up to 30 μM
In short: (§1)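 CHO-K1 cells stably expressing hM2/Gqi5 or rM4/Gqi5 (6 × 10^4 cells/well), or hM3 or hM5 (5 × 10^4 cells/well), were cultured overnight at 37 °C in 5% CO2. Cells were loaded with 2 μM Fluo-4 AM for 1 h at 37 °C in HBSS with 20 mM HEPES and 2.5 mM probenecid, pH 7.4. Eight-point test compound concentration series were added at 19 s of a 130 s read. Calcium flux was read as fluorescence fold over basal.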

rM4 = molecular target: T2, rM4 (Rattus norvegicus, UniProt P08485); assay: Calcium mobilization assay, agonist mode, M4; type: cell-based; settings: up to 30 μM
T2 sequence (P08485 1-478): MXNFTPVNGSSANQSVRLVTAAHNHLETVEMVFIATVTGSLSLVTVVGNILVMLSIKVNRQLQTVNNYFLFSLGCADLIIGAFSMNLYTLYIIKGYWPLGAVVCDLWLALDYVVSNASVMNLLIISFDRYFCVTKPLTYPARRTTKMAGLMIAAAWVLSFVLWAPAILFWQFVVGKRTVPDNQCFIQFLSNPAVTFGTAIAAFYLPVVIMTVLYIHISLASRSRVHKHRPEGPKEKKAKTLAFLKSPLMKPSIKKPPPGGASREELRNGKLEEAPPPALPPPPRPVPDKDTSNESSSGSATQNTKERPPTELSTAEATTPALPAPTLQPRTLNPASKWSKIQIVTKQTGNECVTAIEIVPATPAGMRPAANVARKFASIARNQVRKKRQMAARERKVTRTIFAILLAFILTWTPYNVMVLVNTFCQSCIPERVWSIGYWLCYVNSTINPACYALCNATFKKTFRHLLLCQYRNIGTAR
In short: as §1

M2 = molecular target: T3, M2 (Homo sapiens, UniProt P08172); assay: [3H]-NMS competition binding, M2 CHO membranes; settings: concentrations well above those required to fully activate M1
T3 sequence (P08172 1-466): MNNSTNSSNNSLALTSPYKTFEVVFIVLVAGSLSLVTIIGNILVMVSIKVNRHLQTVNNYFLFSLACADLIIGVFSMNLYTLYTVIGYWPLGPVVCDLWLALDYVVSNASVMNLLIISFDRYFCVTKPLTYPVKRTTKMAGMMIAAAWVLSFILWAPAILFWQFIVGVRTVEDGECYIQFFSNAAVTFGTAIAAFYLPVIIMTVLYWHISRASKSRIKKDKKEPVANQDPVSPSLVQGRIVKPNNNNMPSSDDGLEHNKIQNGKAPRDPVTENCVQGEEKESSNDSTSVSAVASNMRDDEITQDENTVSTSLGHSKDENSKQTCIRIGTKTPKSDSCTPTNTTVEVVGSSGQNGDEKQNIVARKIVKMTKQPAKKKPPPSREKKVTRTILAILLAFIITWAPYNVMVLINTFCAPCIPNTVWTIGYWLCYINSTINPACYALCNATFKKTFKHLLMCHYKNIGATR

rM1 K392D/E397V/E401H = molecular target: T4, rM1 K392D/E397V/E401H (Rattus norvegicus, UniProt P08482, E397V/E401H/K392D); assay: Calcium mobilization, transiently transfected rM1 triple mutant CHO cells; type: cell-based; settings: compared with wt rM1
T4 sequence (P08482 1-460 K392D/E397V/E401H): T1 sequence (P08482 1-460) with K392D, E397V, E401H
In short: (§2)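 CHO-K1 cells were transiently transfected overnight at 37 °C with 10 μg of mutant rat M1 cDNA in pcDNA3.1+ using Fugene 6, then plated for the calcium assay. They were loaded with 2 μM Fluo-4 AM for 1 h at 37 °C in HEPES/probenecid-buffered HBSS, pH 7.4. Test compound dose–response series were added at 19 s. Calcium mobilization was measured as fluorescence increase over basal.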

rM1 E401H = molecular target: T5, rM1 E401H (Rattus norvegicus, UniProt P08482, E401H); assay: Calcium mobilization, rM1 E401H mutant CHO-K1 cells; type: cell-based
T5 sequence (P08482 1-460 E401H): T1 sequence (P08482 1-460) with E401H
In short: as §2

Sequence of hM3 (P20309 whole entry): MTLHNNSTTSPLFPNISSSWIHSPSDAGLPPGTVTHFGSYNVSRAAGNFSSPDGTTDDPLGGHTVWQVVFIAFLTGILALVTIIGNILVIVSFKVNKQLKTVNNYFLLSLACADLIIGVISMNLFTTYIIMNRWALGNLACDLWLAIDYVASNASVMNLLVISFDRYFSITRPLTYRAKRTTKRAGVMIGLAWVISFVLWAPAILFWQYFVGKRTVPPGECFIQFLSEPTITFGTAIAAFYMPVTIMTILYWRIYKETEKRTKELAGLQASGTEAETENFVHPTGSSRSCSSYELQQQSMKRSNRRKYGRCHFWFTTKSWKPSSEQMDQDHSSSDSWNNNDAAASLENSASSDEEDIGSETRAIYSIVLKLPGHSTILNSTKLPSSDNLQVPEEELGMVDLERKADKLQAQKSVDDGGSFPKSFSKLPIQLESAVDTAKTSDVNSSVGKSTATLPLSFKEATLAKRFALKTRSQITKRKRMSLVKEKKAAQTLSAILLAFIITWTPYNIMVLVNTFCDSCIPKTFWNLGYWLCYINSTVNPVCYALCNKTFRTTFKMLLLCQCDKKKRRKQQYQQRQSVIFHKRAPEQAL

For `CCOC(=O)N1CCC(NCCNC(=O)c2ccccc2)CC1` [VU0184670, ethyl 4-(2-benzamidoethylamino)piperidine-1-carboxylate], the EC50 (rM1 receptor) was 152 nM, the “ACh Max efficacy” value (rM1 receptor; rM1 CHO-K1, calcium mobilization) was 85 % ACh Max and 85.01 % ACh Max and the “Schild analysis: shift of dose-response curve with increasing atropine” value (rM1 receptor; rM1 cells, fixed increasing concentrations of atropine) was “rightward shift with diminished efficacy”. For the same compound, the “agonist activity at M3” value (hM3) was “no activity”, the “agonist activity at M4” value (rM4) was “no activity” and the “reduction of [3H]-NMS binding to M2” value (M2) was “did not reduce”. The “functional response at K392D/E397V/E401H triple mutant” value (rM1 K392D/E397V/E401H) was “almost completely ablated”, the EC50 (rM1 E401H) was 1210 nM and the Emax (rM1 E401H; CHO-K1, read-out: E401H mutant Emax) was 29.4%.
